# Source: PubChem
# Hits are enriched below; roughly 2.7% of the tested compounds scored in any of these assays.
# OX1R antag-1: antagonists of human orexin 1 receptor (OX1R). OX1R-expressing cells, FRET antagonist read-out. inhibition, % at 6.6 µM. 330,000 tested, 1.8% active. AID 485270. O43613; in the data active = inhibition mostly above about 38%, no sharp cut-off; inactive = mostly below about 40%;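 also: 0% = agonist challenge alone and 100% = reference antagonist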
# OXTR agonist: activates the human oxytocin receptor; CHO-OTR cells, Fluo-8 calcium fluorescence; normalized: DMSO 0%, oxytocin 100%; activation, % at 3 µM; P30559; 320,000 tested, 0.32% active;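 active = activation above the mean of all tested compounds plus 3 SD, cutoff set per screening run, cut at about 20% in these data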;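 also: peak over basal fluorescence ratio from a 100 s FLIPR kinetic read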
# Target sequence (P30559 whole entry, looked up): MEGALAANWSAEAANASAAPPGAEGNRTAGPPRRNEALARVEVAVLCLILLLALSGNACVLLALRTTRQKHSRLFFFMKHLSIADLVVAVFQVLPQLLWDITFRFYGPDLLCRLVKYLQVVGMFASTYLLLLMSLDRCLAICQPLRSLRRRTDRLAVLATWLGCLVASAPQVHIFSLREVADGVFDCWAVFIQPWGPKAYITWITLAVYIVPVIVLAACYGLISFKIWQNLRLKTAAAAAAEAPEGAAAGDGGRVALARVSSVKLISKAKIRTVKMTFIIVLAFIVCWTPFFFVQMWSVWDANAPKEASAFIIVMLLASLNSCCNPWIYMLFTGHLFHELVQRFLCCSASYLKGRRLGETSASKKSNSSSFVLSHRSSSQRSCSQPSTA
# OXTR potentiator: potentiators of human oxytocin receptor; activation, % at 3 µM; CHO-OTR cells, Fluo-8 calcium fluorescence, potentiator mode; 0% = oxytocin EC15, 100% = EC100; P30559; 320,000 tested, 0.061% active;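 active = activation above that plate's cutoff, the mean activation of tested compounds plus 3 SD, cut at about 6.6% in these data, passing the limit was not always enough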;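 also: 100% uses oxytocin at 75 nM as the full agonist control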
#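 Dosing: Single dose, 3.0 µM nominal final compound concentration | Material: Human OTR in CHO cells | Technique: Kinetic Fluo-8 calcium fluorescence | Benchmarks: EC15 oxytocin alone as 0%, 75 nM oxytocin as 100% | Probe or stimulus: Oxytocin at about EC15, sub-maximal agonist stimulus | Incubation: Compound 6 min at room temperature before oxytocin, 100 s read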
# V1R ag counter: activates human V1a receptor in oxytocin agonist counter-screen | P37288 | CHO-V1R cells, Fluo-8 calcium fluorescence, agonist mode; 0% DMSO, 100% 3 nM vasopressin | activation, % at 3 µM | 320,000 tested, 0.25% active | AID 2797;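 active = activation above the mean activation of all tested compounds plus 3 SD, per screening run, cut at about 20% in these data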;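 also: signal is peak over basal fluorescence ratio across a 100 second FLIPR read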
# CHO parental Ca: counter-screen: ATP calcium response change in parental CHO cells; AID 463079; 330,000 tested, 0.63% active; parental CHO-K1, ATP-induced calcium, Fluo-8 fluorescence; inhibition, % at 5.6 µM;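 active = inhibition above that plate's mean sample inhibition plus 3 SD, cut at about 26% in these data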;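 also: 0% = ATP-challenged DMSO wells and 100% = DMSO wells without ATP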
#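 Material – parental CHO cells · Reagent – ATP stimulus · Compound – single nominal dose of 5.6 µM per compound · Detection – Fluo-8 fluorescence · Read-out basis – percent inhibition of calcium signal · Controls – ATP-challenged DMSO wells low, unchallenged DMSO wells high · Repeats – no replicates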
# OX1R antag-2: antagonists of human orexin 1 receptor. O43613. CHO/OX1R cells, Fluo-8 calcium fluorescence, orexin A. inhibition, % at 5 µM. 330,000 tested, 0.43% active;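 active = inhibition above its plate's threshold, mean inhibition of all tested compounds on the plate plus 3 SD, cut at about 37% in these data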;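 also: 0% = orexin A challenge wells and 100% = SB-334867-A antagonist wells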
# OX1R HTRF confirm: confirmation of human orexin 1 receptor antagonists, HTRF format. shares compounds with OX1R antag-1. OX1R-expressing cells, HTRF antagonist assay. inhibition, % at 6.6 µM. 1,800 tested, 49% active. AID 492964; in the data active = inhibition above about 55%;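 also: CHO cells expressing OX1R stimulated with orexin A at about EC80; 0% = agonist challenge alone and 100% = reference antagonist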
# CHO-K1 HTRF cnt: signal in parental CHO-K1 cells, OX1R antagonist counter-screen. HTRF counterscreen. shares compounds with OX1R antag-1. 1,800 tested, 48% active. AID 493232. inhibition, % at 6.6 µM; in the data active = inhibition above about 17%;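 also: 0% = agonist challenge with vehicle and 100% = vehicle alone without agonist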
# * marks the source's active call; other numbers are inactive results; . = no result shown.
SMILES,OX1R antag-1,OXTR agonist,OXTR potentiator,V1R ag counter,CHO parental Ca,OX1R antag-2,OX1R HTRF confirm,CHO-K1 HTRF cnt
CC(=O)N(C)c1ccc(N=Nc2c(C)[nH]n(-c3ccccc3)c2=O)cc1,1.4,0.8,3.5,0.7,-3.4,-11.6,.,.
O=c1cc(/C=C/c2c(F)cccc2Cl)[nH]c2ccccc12,90.1*,-0.7,-0.9,3.3,-8.5,23.1,90.0*,2.3
CCc1noc(C)c1C(=O)NNC(=O)COc1ccc(Br)cc1,11.8,0.4,-0.3,-0.1,-3.3,-2.3,.,.
N/C(=N\OC(=O)c1ccc(Cl)c([N+](=O)[O-])c1)c1ccccn1,114.0*,1.3,-7.8,2.2,11.4,3.5,50.8,58.3*
CN(CC(=O)Nc1ccc(Cl)c(C(F)(F)F)c1)C(=O)C1CCCO1 (configuration not stated),8.6,10.7,-8.1,5.5,-3.5,8.8,.,.
O=C(CN1CCN(c2ccc(F)cc2)CC1)Nc1ccc(S(=O)(=O)N2CCOCC2)cc1,9.5,1.3,-6.9,1.8,-7.3,-22.7,.,.
O=C(Nc1cccc(Cl)c1)c1cc(N=Nc2ccc([N+](=O)[O-])cc2Cl)ccc1O,77.2*,0.4,-8.3,10.5,13.7,20.6,57.0*,22.6*
CCCc1nnc(N2C(=O)c3cccc4cccc(c34)C2=O)s1,102.8*,-2.7,-5.6,-0.6,-2.5,-17.2,40.3,37.0*
CSCCCN1CCC(n2nccc2NC(=O)CCCc2ccccc2)CC1,13.8,-1.8,-2.9,0.7,-4.3,-14.7,.,.
Cc1cc(=O)n(C)c(=O)n1CCCCOc1ccc([N+](=O)[O-])cc1,104.3*,5.2,-11.8,7.2,-0.2,8.0,25.2,16.2
Cn1ncc2c(Nc3ccc4ccccc4c3)ncnc21,78.0*,-2.3,-13.5,-0.4,-17.2,-20.4,77.6*,1.5
CC(C)N(C(=O)c1sc2cc([N+](=O)[O-])ccc2c1Cl)C(C)C,13.5,-3.2,-7.2,-1.8,9.5,-11.2,.,.
C=CCn1c(SCC(=O)Nc2ccccc2C)nc2sc(C)c(C)c2c1=O,22.2,-1.5,-5.6,-0.7,-16.2,-23.4,.,.
Cc1ccc2nsnc2c1NC(=O)c1ccc([N+](=O)[O-])cc1,38.0,0.2,-0.9,1.0,-2.9,-12.5,.,.
Cc1noc(NS(=O)(=O)c2ccc(NC(=O)c3ccccc3NS(=O)(=O)c3ccc(F)cc3)cc2)c1C,4.0,0.5,1.8,0.3,-6.4,-15.6,.,.
COc1ccccc1C(=O)N1CCN(C(=O)c2oc3ccc(C)cc3c2C)CC1,12.7,-1.3,4.4,-0.1,-9.5,-10.3,.,.
O=C(O)COc1ccccc1/C=C1\SC(=S)N(/N=C/c2ccccc2O)C1=O,97.7*,0.2,-1.5,0.7,6.1,-0.6,70.0*,45.5*
O=C(N/N=C/c1ccncc1)c1ccc(COc2cccc3cccnc23)cc1,24.0,-0.3,-20.3,-0.6,-12.7,-12.7,.,.
O=C(OC(C(=O)NCc1ccco1)c1ccc(Cl)cc1)c1cccs1 (configuration not stated),8.4,4.2,-8.8,-0.8,-20.2,-21.8,.,.
O=C(Nc1ccc(Cl)c(-c2nc3ccccc3[nH]2)c1)c1ccc2c(c1)OCO2,82.2*,-1.3,-4.3,-0.3,-18.6,-25.5,84.1*,9.1
CC(=O)NC(=S)Nc1cccc2ccc(C)nc12,6.2,0.8,-2.7,-0.7,7.2,-17.8,.,.
CCCC(=O)Nc1ccc(Cl)c(NC(=O)c2ccc([N+](=O)[O-])cc2Cl)c1,29.8,-0.1,-1.9,0.7,-3.4,-32.3,.,.
COc1cc(/C=C/c2sc3ccccc3[n+]2CCCS(=O)(=O)[O-])ccc1O,86.2*,5.2,-1.7,6.2,5.7,9.3,58.9*,99.1*
c1ccc(Cn2nnnc2C(c2cccs2)N2CCc3ccccc3C2)cc1 (configuration not stated),4.8,0.5,-3.0,0.6,-9.4,-4.0,.,.
CC1Cc2ccccc2N1C(=O)CCS(=O)(=O)c1cccc2nonc12 (configuration not stated),84.6*,-0.1,-6.0,-0.7,-20.2,-11.7,53.5,23.1*
SMILES,OX1R antag-1,OXTR agonist,OXTR potentiator,V1R ag counter,CHO parental Ca,OX1R antag-2,OX1R HTRF confirm,CHO-K1 HTRF cnt
COc1ccc2cc(C(N)=O)/c(=N/NC(=O)c3ccco3)oc2c1,79.2*,-0.4,-10.5,0.3,-2.8,-6.9,53.7,11.2
CN1CCN(C2=C(NS(=O)(=O)c3ccccc3)C(=O)c3ccccc3C2=O)CC1,96.0*,0.2,-9.6,1.2,-15.6,-23.0,73.9*,89.5*
O=C1N=C(N2C=CC(=C3C=CNC=C3)C=C2)/C(=C/N=NC(=O)c2ccccc2O)S1,108.1*,0.0,-4.4,5.2,-11.9,-10.9,68.2*,108.6*
Cc1ccc(S(=O)(=O)N2C[C@@H]3[C@H]4CC[C@H](C4)[C@@H]3[C@@H](C)[C@@H]2c2ccco2)cc1,18.3,.,.,.,-35.1,-2.0,.,.
Cc1cc(C)c(C#N)c(SCc2nnc(-c3ccccc3)o2)n1,80.7*,0.4,-5.6,5.0,-11.2,23.4,42.5,1.6
COc1ccccc1NC(=O)C(C)Sc1nc2ccccc2c(=O)n1CC1CCCO1 (configuration not stated),6.8,-2.6,-7.9,-1.4,-27.1,-27.1,.,.
Cc1c(C)n(C)c2ccc(C(=O)Nc3cccc4ccccc34)cc12,84.7*,-2.4,-16.0,-1.4,-17.5,10.0,77.4*,9.7
Clc1ccc(COn2c(-c3ccc(Cl)cc3)nc3ccccc32)cc1,17.0,0.8,-13.6,4.8,-28.2,-29.3,.,.
COCc1nnc(NC(=O)c2cc(C(=O)OC)cc([N+](=O)[O-])c2)s1,90.3*,-1.1,-3.8,-0.2,-4.5,-8.1,42.1,46.4*
Cn1cc([N+](=O)[O-])c(C(=O)NNC(=O)c2ccc([N+](=O)[O-])cc2)n1,98.2*,1.0,-16.9,-0.8,-14.4,-1.2,43.1,53.5*
COc1cccc2sc(Nc3nc(-c4ccncc4)cs3)nc12,82.3*,-1.8,-8.8,-1.2,5.6,16.4,97.5*,7.7
CC(=O)Nc1ccc2nc3ccccc3nc2c1,133.9*,1.8,-4.7,1.1,-2.8,-4.8,109.7*,64.9*
